Results pooled from the literature.

| Compound | target or system | assay | system | conditions | endpoint | value |
| --- | --- | --- | --- | --- | --- | --- |
| O=C(c1ccc(Oc2ccc(OCc3ccccc3)cc2)c([N+](=O)[O-])c1)C(Cl)Cl | NCI-H1299 | cell growth or viability, MTT | – | 2.5 µM | inhibition | 86.4% |
| CN(Cc1ccc(C2(C(F)(F)F)CC2)cc1)Cc1cccc2ccccc12.Cl | Trichophyton mentagrophytes | microbial killing, broth dilution | ATCC18748 | 72 h | MFC | 8000 µg/mL |
| CCCOc1ccc(/C=C/c2cc(OC)cc(OC)c2-c2cnnn2C(=O)NCCc2ccccc2)cc1 | RAW264.7 | NO release, inhibitor, Griess | – | 10 µM, LPS-stimulated | inhibition | 69.3% |
| CN(Cc1ccc(C(C)(C)C)cc1)Cc1cccc2ccccc12 | Trichophyton mentagrophytes | microbial growth, disc diffusion | ATCC18748 | 0.256 µg/mL, 72 h | inhibition zone | ≥ 55 mm |
| N#Cc1c(-c2ccc(Cl)cc2Cl)c(C(N)=S)c(N)n(N)c1=O | Enterobacter cloacae | microbial growth, well diffusion | ATCC23355 | 500 µg/mL | inhibition zone | 18 mm |
| CC(=O)c1ccc(Oc2ccc(C(=O)C(Cl)Cl)cc2[N+](=O)[O-])cc1 | NCI-H1299 | cell growth or viability, MTT | – | 2.5 µM | inhibition | 92.2% |
| O=C1C(NCCc2c[nH]c3ccccc23)=CC2=NCCc3c[nH]c1c32 | Babesia divergens | parasite growth, SYBR Green | – | 60 h, blood stage | IC50 | 970 nM |
| C#CCOc1ccc(/C=C/c2cc(OC)cc(OC)c2-c2cnnn2C(=O)NCCC)cc1 | RAW264.7 | NO release, inhibitor, Griess | – | 10 µM, LPS-stimulated | inhibition | 94.2% |
| O=C(c1ccccc1)c1ccc(Oc2ccc(C(=O)C(Cl)Cl)cc2[N+](=O)[O-])cc1 | NCI-H1299 | cell growth or viability, MTT | – | 2.5 µM | inhibition | 85.3% |
| Cc1ccc(-c2cc(C(F)(F)F)nn2-c2ccc(S(N)(=O)=O)cc2)cc1 | RAW264.7 | NO release, inhibitor, Griess | – | 10 µM, LPS-stimulated | inhibition | 35.2% |
| O=C1CC[C@@H](COc2ccc(C(=O)C(Cl)Cl)cc2[N+](=O)[O-])N1 | NCI-H1299 | cell growth or viability, MTT | – | 2.5 µM | inhibition | 94.7% |
| C=CC(=O)NC1CCN(c2ncc3ncnc(Nc4ccc(Oc5ccc6c(c5)ncn6C)c(C)c4)c3n2)CC1 | COR-L279 | cell growth or viability | – | – | EC50 | 7.54 nM |
